This is an account of results in ChEMBL document CHEMBL1148641, “Design and synthesis of novel sulfonamide-containing bradykinin hB2 receptor antagonists. 1. Synthesis and SAR of alpha,alpha-dimethylglycine sulfonamides” (J Med Chem, 2006).

For the first assay, the target named is T1, B2 bradykinin receptor (Homo sapiens, UniProt P30411).
T1 sequence (P30411 whole entry): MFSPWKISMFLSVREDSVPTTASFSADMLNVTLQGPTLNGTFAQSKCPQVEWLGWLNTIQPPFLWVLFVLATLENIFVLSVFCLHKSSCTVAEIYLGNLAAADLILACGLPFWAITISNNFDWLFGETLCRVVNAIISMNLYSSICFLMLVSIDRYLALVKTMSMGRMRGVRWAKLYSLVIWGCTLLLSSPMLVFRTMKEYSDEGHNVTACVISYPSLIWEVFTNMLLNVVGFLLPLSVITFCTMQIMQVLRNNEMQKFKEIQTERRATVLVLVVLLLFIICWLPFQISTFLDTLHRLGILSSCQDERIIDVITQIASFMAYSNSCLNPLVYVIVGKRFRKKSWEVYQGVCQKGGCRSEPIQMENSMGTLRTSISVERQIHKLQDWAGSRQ
The assay can be described thus: Displacement of [3H]BK from human B2 receptor transfected in CHO cells.
Settings: not given
Type of assay: cell-based. Put shortly: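 Membranes from stably transfected CHO cells (100-150 µg/mL) incubated 60 min at room temperature with [³H]BK at 0.1-0.2 nM in TES buffer pH 7.4 with 1,10-phenanthroline, bacitracin and BSA, 1% DMSO final. Competitor 1 pM-10 µM; nonspecific binding with 1 µM BK. Filtration, scintillation counting; IC50 converted to pKi by Cheng-Prusoff.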
(Loss of bound radioactivity is the signal in a displacement assay; it reports binding, not function.)
Consider `Cc1ccc2cccc(OCc3c(Cl)ccc(S(=O)(=O)NC(C)(C)C(=O)N4CCN(C(=O)[C@@H](N)CCCCN(C)C)CC4)c3Cl)c2n1`, for which the Ki (usually a measure of affinity in units of concentration, obtained from inhibition or displacement) is 2 nM.
Take `Cc1ccc2cccc(OCc3c(Cl)ccc(S(=O)(=O)NC(C)(C)C(=O)N4CCN(C(=O)C[C@@H](N)CCCCN=C(N)N)CC4)c3Cl)c2n1`: the Ki is 1.26 nM.
On to `Cc1ccc(CNCCCNC(=O)C(C)(C)NS(=O)(=O)c2ccc(Cl)c(COc3cccc4ccc(C)nc34)c2Cl)cc1`, for which affinity was put at a Ki of 200 nM. Against the preceding compound, the Ki is about 160-fold higher.
`COCCCNC(=O)C(C)(C)NS(=O)(=O)c1ccc(Cl)c(COc2cccc3ccc(C)nc23)c1Cl` gave a Ki of 398 nM.
For `Cc1ccc2cccc(OCc3c(Cl)ccc(S(=O)(=O)NC(C)(C)C(=O)NCc4ccccc4)c3Cl)c2n1`, the Ki is more than 10000 nM.
The same measure, in the same setting: for `Cc1ccc2cccc(OCc3c(Cl)ccc(S(=O)(=O)NC(C)(C)C(=O)NCCCN4CCN(C)CC4)c3Cl)c2n1` the value was 251 nM.
The same measure, in the same setting: under `Cc1ccc2cccc(OCc3c(Cl)ccc(S(=O)(=O)NC(C)(C)C(=O)NCCCNCc4ccc(C(N)=O)cc4)c3Cl)c2n1` stands 126 nM; under `Cc1ccc2cccc(OCc3c(Cl)ccc(S(=O)(=O)NC(C)(C)C(=O)NCC4CCNCC4)c3Cl)c2n1`, 158 nM.
For the compound `Cc1ccc2cccc(OCc3c(Cl)ccc(S(=O)(=O)NC(C)(C)C(=O)NCCCNCc4ccc(O)cc4)c3Cl)c2n1`, the affinity corresponds to a Ki of 79.4 nM. This Ki lies about 2-fold lower than the previous one.
Still for that read-out and setting: for `Cc1ccc2cccc(OCc3c(Cl)ccc(S(=O)(=O)NC(C)(C)C(=O)NCCCNCc4ccc(Cl)cc4)c3Cl)c2n1` the value was 794 nM; for `Cc1ccc2cccc(OCc3c(Cl)ccc(S(=O)(=O)NC(C)(C)C(=O)N4CCNCC4)c3Cl)c2n1`, 25.1 nM.
`COc1ccc(CNCCCNC(=O)C(C)(C)NS(=O)(=O)c2ccc(Cl)c(COc3cccc4ccc(C)nc34)c2Cl)cc1` showed a Ki of 200 nM.
Still for that read-out and setting: under `Cc1ccc2cccc(OCc3c(Cl)ccc(S(=O)(=O)NC(C)(C)C(=O)NCCN4CCOCC4)c3Cl)c2n1` stands 2510 nM; under `Cc1cc(C)c2cccc(OCc3c(Cl)ccc(S(=O)(=O)NC(C)(C)C(=O)N4CCN(C(=O)C[C@@H](N)CCCCN(C)C)CC4)c3Cl)c2n1`, 0.501 nM.
On to `Cc1ccc2cccc(OCc3c(Cl)ccc(S(=O)(=O)NC(C)(C)C(=O)N=C(N)N)c3Cl)c2n1`, for which the Ki is 63.1 nM.
In turn, `Cc1cc(C)c2cccc(OCc3c(Cl)ccc(S(=O)(=O)NC(C)(C)C(=O)N4CCN(C(=N)NCCCN)CC4)c3Cl)c2n1` gave a Ki of 1 nM.
Still for that read-out and setting: under `Cc1cc(C)c2cccc(OCc3c(Cl)ccc(S(=O)(=O)NC(C)(C)C(=O)NCCCN)c3Cl)c2n1` stands 25.1 nM; under `Cc1ccc2cccc(OCc3c(Cl)ccc(S(=O)(=O)NC(C)(C)C(=O)N4CCN(CCCCCCN=C(N)N)CC4)c3Cl)c2n1`, 1.58 nM.
Still for that read-out and setting: under `Cc1ccc2cccc(OCc3c(Cl)ccc(S(=O)(=O)NC(C)(C)C(=O)NCCCNCc4ccoc4)c3Cl)c2n1` stands 316 nM; under `Cc1ccc2cccc(OCc3c(Cl)ccc(S(=O)(=O)NC(C)(C)C(=O)NCCCNC(=O)c4ccc(C(=N)N)cc4)c3Cl)c2n1`, 20 nM; under `COCCNC(=O)C(C)(C)NS(=O)(=O)c1ccc(Cl)c(COc2cccc3ccc(C)nc23)c1Cl`, 7940 nM.
`Cc1ccc2cccc(OCc3c(Cl)ccc(S(=O)(=O)NC(C)(C)C(=O)NCCCN(C)C)c3Cl)c2n1` gave a Ki of 200 nM.
With `Cc1ccc2cccc(OCc3c(Cl)ccc(S(=O)(=O)NC(C)(C)C(=O)N4CCCNCC4)c3Cl)c2n1`, the affinity, expressed as Ki, was 25.1 nM. This Ki is about 8-fold lower than that of the compound before.
`Cc1ccc2cccc(OCc3c(Cl)ccc(S(=O)(=O)NC(C)(C)C(=O)NCCc4ccccc4)c3Cl)c2n1` had a Ki of more than 10000 nM.
As for `Cc1ccc2cccc(OCc3c(Cl)ccc(S(=O)(=O)NC(C)(C)C(=O)NCCCNCc4ccc(F)cc4)c3Cl)c2n1`, the Ki is 398 nM.
On to `CC(=O)N[C@@H](CCCCN(C)C)C(=O)N1CCN(C(=O)C(C)(C)NS(=O)(=O)c2ccc(Cl)c(COc3cccc4ccc(C)nc34)c2Cl)CC1`, for which affinity was put at a Ki of 10 nM.
Still for that read-out and setting: under `Cc1ccc2cccc(OCc3c(Cl)ccc(S(=O)(=O)NC(C)(C)C(=O)N4CCN(C(=N)N)CC4)c3Cl)c2n1` stands 3.98 nM; under `Cc1ccc2cccc(OCc3c(Cl)ccc(S(=O)(=O)NC(C)(C)C(=O)NCCCc4ccccc4)c3Cl)c2n1`, more than 10000 nM.
Still for that read-out and setting: for `Cc1ccc2cccc(OCc3c(Cl)ccc(S(=O)(=O)NC(C)(C)C(=O)NCCN=C(N)N)c3Cl)c2n1` the value was 20 nM; for `Cc1ccc2cccc(OCc3c(Cl)ccc(S(=O)(=O)NC(C)(C)C(=O)N4CCCNCCC4)c3Cl)c2n1`, 100 nM; for `Cc1ccc2cccc(OCc3c(Cl)ccc(S(=O)(=O)NC(C)(C)C(=O)NCCCN=C(N)N)c3Cl)c2n1`, 39.8 nM.
On the same count and under the same terms, for `Cc1cc(C)c2cccc(OCc3c(Cl)ccc(S(=O)(=O)NC(C)(C)C(=O)NCCCNc4ccc(C(=N)N)cc4)c3Cl)c2n1` the value was 7.94 nM.
Turning to `Cc1ccc2cccc(OCc3c(Cl)ccc(S(=O)(=O)NC(C)(C)C(=O)NCCCNCc4c[nH]cn4)c3Cl)c2n1`, the affinity, expressed as Ki, was 158 nM.
`Cc1ccc2cccc(OCc3c(Cl)ccc(S(=O)(=O)NC(C)(C)C(=O)NCCCNCc4ccc(N(C)C)cc4)c3Cl)c2n1`: the Ki was 158 nM.
Still for that read-out and setting: under `Cc1cc(C)c2cccc(OCc3c(Cl)ccc(S(=O)(=O)NC(C)(C)C(=O)N4CCN(C(=O)C[C@@H](N)CCCN(C)C)CC4)c3Cl)c2n1` stands 0.631 nM.
On the same count and under the same terms, under `Cc1ccc2cccc(OCc3c(Cl)ccc(S(=O)(=O)NC(C)(C)C(=O)NCCCCN)c3Cl)c2n1` stands 200 nM; under `Cc1ccc2cccc(OCc3c(Cl)ccc(S(=O)(=O)NC(C)(C)C(=O)NCCN4CCCCC4)c3Cl)c2n1`, 316 nM; under `Cc1ccc2cccc(OCc3c(Cl)ccc(S(=O)(=O)NC(C)(C)C(=O)NC4CCNCC4)c3Cl)c2n1`, 79.4 nM.
The same measure, in the same setting: under `Cc1cc(C)c2cccc(OCc3c(Cl)ccc(S(=O)(=O)N4CCC[C@@H]4C(=O)NCCCNC(=O)c4ccc(C(=N)N)cc4)c3Cl)c2n1` stands 0.794 nM; under `Cc1ccc2cccc(OCc3c(Cl)ccc(S(=O)(=O)NC(C)(C)C(=O)NCCN)c3Cl)c2n1`, 100 nM; under `Cc1ccc2cccc(OCc3c(Cl)ccc(S(=O)(=O)NC(C)(C)C(=O)NCCCNCc4ccccc4)c3Cl)c2n1`, 200 nM.
In turn, `Cc1ccc2cccc(OCc3c(Cl)ccc(S(=O)(=O)NC(C)(C)C(=O)NCCCNCc4ccc(S(C)(=O)=O)cc4)c3Cl)c2n1` gave a Ki of 79.4 nM.
Take `Cc1ccc2cccc(OCc3c(Cl)ccc(S(=O)(=O)NC(C)(C)C(=O)NCCCN4CCOCC4)c3Cl)c2n1`: the affinity, expressed as Ki, was 631 nM.
The same measure, in the same setting: under `Cc1ccc2cccc(OCc3c(Cl)ccc(S(=O)(=O)NC(C)(C)C(=O)NCCCN)c3Cl)c2n1` stands 158 nM; under `Cc1ccc2cccc(OCc3c(Cl)ccc(S(=O)(=O)NC(C)(C)C(=O)Nc4ccccc4)c3Cl)c2n1`, 7940 nM.
Compound `Cc1ccc2cccc(OCc3c(Cl)ccc(S(=O)(=O)NC(C)(C)C(=O)NCCCNCc4ccccn4)c3Cl)c2n1` gave a Ki of 39.8 nM.

Another assay concerns the target T1, B2 bradykinin receptor. The assay can be described thus: Activity at human B2 receptor transfected in CHO cells assessed as ability to antagonize BK-induced inositol-phosphate accumulation. The following applies: read-out: pA2 (converted). Type of assay: functional, cell-based. Put shortly: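 Stably transfected CHO cells (1.8 × 10⁵/well) grown overnight at 37 °C, then labeled 24 h with [³H]myo-inositol (1 µCi/well). Antagonist preincubation 20 min at a nanomolar concentration, then BK 1 × 10^-11 to 1 × 10^-5 M for 40 min at 37 °C in LiCl-containing buffer, pH 7.4. IP1 radioactivity by liquid scintillation; pA₂ from EC50 concentration-ratios of sigmoidal fits.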
`Cc1cc(C)c2cccc(OCc3c(Cl)ccc(S(=O)(=O)NC(C)(C)C(=O)N4CCN(C(=O)[C@@H](N)CCCCN(C)C)CC4)c3Cl)c2n1`: the Kb was 3.16 nM.
Still for that read-out and setting: for `Cc1ccc2cccc(OCc3c(Cl)ccc(S(=O)(=O)NC(C)(C)C(=O)N4CCN(C(=O)[C@@H](N)CCCCN(C)C)CC4)c3Cl)c2n1` the value was 11.2 nM; for `Cc1ccc2cccc(OCc3c(Cl)ccc(S(=O)(=O)NC(C)(C)C(=O)N4CCN(C(=O)C[C@@H](N)CCCCN=C(N)N)CC4)c3Cl)c2n1`, 7.94 nM; for `Cc1cc(C)c2cccc(OCc3c(Cl)ccc(S(=O)(=O)NC(C)(C)C(=O)N4CCN(C(=O)C[C@@H](N)CCCCN(C)C)CC4)c3Cl)c2n1`, 2.51 nM.
The same measure, in the same setting: for `Cc1cc(C)c2cccc(OCc3c(Cl)ccc(S(=O)(=O)NC(C)(C)C(=O)N4CCN(C(=N)NCCCN)CC4)c3Cl)c2n1` the value was 2.51 nM; for `Cc1ccc2cccc(OCc3c(Cl)ccc(S(=O)(=O)NC(C)(C)C(=O)N4CCN(CCCCCCN=C(N)N)CC4)c3Cl)c2n1`, 7.94 nM.
On to `CC(=O)N[C@@H](CCCCN(C)C)C(=O)N1CCN(C(=O)C(C)(C)NS(=O)(=O)c2ccc(Cl)c(COc3cccc4ccc(C)nc34)c2Cl)CC1`, for which the Kb was 20 nM.
For the compound `Cc1ccc2cccc(OCc3c(Cl)ccc(S(=O)(=O)NC(C)(C)C(=O)N4CCN(C(=N)N)CC4)c3Cl)c2n1`, the Kb is 39.8 nM.
The same measure, in the same setting: for `Cc1cc(C)c2cccc(OCc3c(Cl)ccc(S(=O)(=O)NC(C)(C)C(=O)N4CCN(C(=O)C[C@@H](N)CCCN(C)C)CC4)c3Cl)c2n1` the value was 2.51 nM.
